From ChEMBL document CHEMBL4715858, “10-N-heterocylic aryl-isoxazole-amides (AIMs) have robust anti-tumor activity against breast and brain cancer cell lines and useful fluorescence properties” (Bioorg Med Chem, 2020) come the findings set out here.

Molecules are shown by their SMILES. Calls of active or inactive are those of the source. The calls are words filed in the database; no cut-off is given here. Some results are limits rather than exact numbers.

The subject of series [1] is SNB-19. Kind of series: Anticancer activity against human SNB-19 cells assessed as cell growth inhibition measured after 3 to 5 days by MTT assay. In kind it is functional, cell-based. In a few lines:
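MTT colorimetric growth-inhibition assay in SNB-19 glioblastoma cells. IC50 obtained by fitting a logistic model to the dose-response data, as the concentration giving 50% growth inhibition relative to the DMSO control.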

A further series concerns C6. The experiment in a line: Anticancer activity against rat C6 cells assessed as cell growth inhibition measured after 3 to 5 days by MTT assay. The class given is functional, cell-based.
In a further series the test system is MDA-MB-468. The experiment in a line: Anticancer activity against human MDA-MB-468 cells assessed as cell growth inhibition measured after 3 to 5 days by MTT assay. In kind it is functional, cell-based.
Series [2] has as its system Quadruplex DNA. The experiment in a line: Stabilization of c-myc Pu22 G4 quadruplex oligonucleotide (unknown origin) assessed as melting temperature at 2 equivalents of compound by thermal melting curve based analysis (reference value: 58.4 degC). In kind it is nucleic-acid assay. The essentials: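 Annealed at 90 °C for 10 min, then cooled gradually to 4 °C overnight. CD melting monitored at 265 nm from 20–90 °C at 1 °C/min in 0.5 °C steps. Tm from a six-parameter logistic fit.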

A short description of series [3]: Drug uptake in human SNB-19 cells assessed as punctate localization at 500 nM incubated for 10 mins followed by compound washout twice by HCS NuclearMask staining based confocal laser scanning microscopy. The class given is ADME, cell-based. Conditions: snb-19, 10 min, 0.5 µM. The essentials: (§1)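 Cells plated at 20,000 cells/well and left to adhere overnight. Treatment medium was made from 5 mM DMSO stocks diluted in growth medium and applied for 10 min at growth conditions. Cells were then washed twice with PBS and fixed in 4% PFA for 10 min on ice. Imaged immediately by confocal microscopy, 60x oil objective, excitation 405 nm, emission 422 nm, with HCS NuclearMask counterstain.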

The test system of series [4] is Quadruplex DNA. Kind of series: Stabilization of c-myc Pu22 G4 quadruplex oligonucleotide (unknown origin) at 2 equivalents of compound by circular dichroism spectral analysis. The class given is nucleic-acid assay. In a few lines:
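Pu22 at 5 µM strand in 1 mM potassium phosphate pH 6, alone or with 2 equivalents compound, annealed at 90 °C for 10 min and then cooled to 4 °C overnight. CD spectra recorded 200–400 nm at 5 °C, 1 nm bandwidth, 0.2 nm step, 0.5 s per point.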

Series [5] in a line: Drug uptake in cytoplasm of human SNB-19 cells at 500 nM incubated for 10 mins followed by compound washout twice by HCS NuclearMask staining based confocal laser scanning microscopy. The class given is ADME, subcellular. The note with it: snb-19, 10 min, 0.5 µM. The essentials: as §1
The test system of series [6] is SNB-19. The experiment in a line: Induction of apoptosis in human SNB-19 cells assessed as membrane blebbing at 500 nM incubated for 10 mins followed by compound washout twice by HCS NuclearMask staining based confocal laser scanning microscopy. The class given is functional, cell-based. The essentials: as §1
Series [7] is described as follows: Drug uptake in nucleus of human SNB-19 cells at 500 nM incubated for 10 mins followed by compound washout twice by HCS NuclearMask staining based confocal laser scanning microscopy. In kind it is ADME, subcellular. The note with it: snb-19, 10 min, 0.5 µM. In a few lines:
as §1

The subject of series [8] is Quadruplex DNA. Kind of series: Stabilization of c-myc Pu22 G4 quadruplex oligonucleotide (unknown origin) assessed as anisotropic shift at 2 equivalents of compound by NMR spectroscopy. In kind it is nucleic-acid assay. The essentials:
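1H NMR titration of the c-myc Pu22 oligomer, following the G-tetrad imino hydrogen-bonding region (10.95–11.6 ppm) for anisotropic shifts.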

Series [9] deals with SNB-19. The experiment in a line: Induction of apoptosis in human SNB-19 cells assessed as organized cell death at 500 nM incubated for 10 mins followed by compound washout twice by HCS NuclearMask staining based confocal laser scanning microscopy. The class given is functional. The essentials:
as §1

As for `Cc1onc(-c2c3ccccc3c(-c3ccccn3)c3ccccc23)c1C(=O)Nc1cc(C(=O)N(CCCN(C)C)CCCN(C)C)n(C)c1`, the IC50 in the series with SNB-19 [1] was greater than 25 µM; in the series on C6, greater than 25 µM; in the series with MDA-MB-468, 6.34 µM.
On to `Cc1onc(-c2c3ccccc3c(-c3cccc4cccnc34)c3ccccc23)c1C(=O)Nc1cc(C(=O)N(CCCN(C)C)CCCN(C)C)n(C)c1`, for which the Tm in the series with Quadruplex DNA [2] amounted to 61.7 °C. Also, the IC50 in the series on SNB-19 [1] stood at 2.03 µM; in the series with C6 it was 6.71 µM; in the series on MDA-MB-468 it was 1.17 µM. For the same molecule, the Drug uptake result in [3] is reported as “Active”; in series [5] it was “Active”; in series [7] it was “Not Active”. Also, the result in the series with Quadruplex DNA [4], with SNB-19 [6], in the series on Quadruplex DNA [8] and in the series with SNB-19 [9] was Active.
For `Cc1onc(-c2c3ccccc3c(-c3cccnc3)c3ccccc23)c1C(=O)Nc1cc(C(=O)N(CCCN(C)C)CCCN(C)C)n(C)c1`, the IC50 in the series on SNB-19 [1] was 7.76 µM; with C6, greater than 25 µM; with MDA-MB-468 it was 1.29 µM.
`Cc1onc(-c2c3ccccc3c(-c3ccccc3)c3ccccc23)c1C(=O)Nc1cc(C(=O)N(CCCN(C)C)CCCN(C)C)n(C)c1`: the outcome in the series on Quadruplex DNA [8] was Active.
Regarding `Cc1onc(-c2c3ccccc3c(-c3ccncc3)c3ccccc23)c1C(=O)Nc1cc(C(=O)N(CCCN(C)C)CCCN(C)C)n(C)c1`, the values for the IC50 in the series with SNB-19 [1], in the series on C6 and in the series with MDA-MB-468 were 7.08 µM, 16.9 µM and 3.1 µM, respectively.
As for `CCOC(=O)c1c(-c2c3ccccc3c(-c3ccccc3)c3ccccc23)noc1C`, the outcome with Quadruplex DNA [8] was Active.
